We go through one compound from ChEMBL document CHEMBL2163314, “Potent aminocyclitol glucocerebrosidase inhibitors are subnanomolar pharmacological chaperones for treating gaucher disease” (J Med Chem, 2012).

Each structure is given as a SMILES string. Active and inactive are the calls of the source. No cut-off for these calls is given here.

For this assay, the target named is T1, Non-lysosomal glucosylceramidase (Mus musculus) (UniProt Q69ZF3).
T1 sequence (whole entry): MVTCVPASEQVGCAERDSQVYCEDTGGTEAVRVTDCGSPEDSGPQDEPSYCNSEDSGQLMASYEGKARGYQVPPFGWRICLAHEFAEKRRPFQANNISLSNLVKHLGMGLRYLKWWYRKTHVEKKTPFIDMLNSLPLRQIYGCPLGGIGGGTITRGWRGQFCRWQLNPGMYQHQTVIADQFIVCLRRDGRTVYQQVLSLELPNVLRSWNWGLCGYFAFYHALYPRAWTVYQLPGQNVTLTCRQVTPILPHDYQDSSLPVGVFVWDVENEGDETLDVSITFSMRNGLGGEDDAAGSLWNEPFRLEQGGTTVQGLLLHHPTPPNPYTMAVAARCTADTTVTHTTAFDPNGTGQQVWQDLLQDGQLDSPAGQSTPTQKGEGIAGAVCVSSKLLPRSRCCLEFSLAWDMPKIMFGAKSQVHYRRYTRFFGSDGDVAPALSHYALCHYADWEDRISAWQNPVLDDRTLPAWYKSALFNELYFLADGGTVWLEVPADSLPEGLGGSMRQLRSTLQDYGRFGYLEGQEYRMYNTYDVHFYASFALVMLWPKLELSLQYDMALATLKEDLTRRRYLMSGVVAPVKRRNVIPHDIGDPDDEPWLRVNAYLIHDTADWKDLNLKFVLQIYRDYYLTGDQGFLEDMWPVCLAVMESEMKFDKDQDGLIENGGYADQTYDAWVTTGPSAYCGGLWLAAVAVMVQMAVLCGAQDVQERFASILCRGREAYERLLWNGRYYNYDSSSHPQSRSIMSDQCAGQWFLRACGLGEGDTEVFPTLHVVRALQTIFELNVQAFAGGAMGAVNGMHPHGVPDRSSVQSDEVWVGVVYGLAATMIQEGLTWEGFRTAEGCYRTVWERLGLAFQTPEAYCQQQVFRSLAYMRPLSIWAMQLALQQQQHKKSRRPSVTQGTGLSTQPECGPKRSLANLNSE
The experiment in a line: Inhibition of GBA2 activity in mouse tissue homogenate at 50 uM. Put shortly:
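Mouse tissue homogenates were used to separate nonlysosomal GBA2 from lysosomal GCase β-glucosidase activity. Compounds were screened at 50 and 5 μM with 3 mM substrate. Two independent experiments, each run in duplicate.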

Take `CCCCCCCCCN1C[C@H](O)[C@@H](O)[C@H](O)[C@H]1CO`: the inhibition entry was “Active”.
